# A number with no mark means an inactive call. Records with an inconclusive call do not appear. The source made the active and inactive calls.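 Rule for the calls, unless noted: active = growth inhibition above 25% in both replicates, a cutoff set 3 SD above the mean; inconclusive = above 25% in only one replicate; inactive = the rest.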
# Columns and labels:
# [1] = S. cerevisiae growth inhibition in permissive medium (OD615), pilot counter-assay for S. cerevisiae lifespan shortening project, permissive growth control (AID 705); settings: OD615, 24 h, at 10 µM, stronger effect = higher value
# Method in brief: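 assay system = Saccharomyces cerevisiae strain carrying genetically modified DeaD replicative-lifespan system | technique = absorbance (optical density) at 615 nm | buffer or medium = permissive raffinose/galactose medium | timing = cells pre-grown 4 h, then 24 h compound exposure, 30 °C humidified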
# [2] = S. cerevisiae growth inhibition in restrictive medium, OD615, pilot screen, restrictive growth control, yeast lifespan reduction project (AID 706;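 active = growth inhibition above a set limit, 3 SD over mean compound inhibition, in both replicates, cut at about 43% in these data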;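 note: modified DeaD lifespan yeast strain shifted to restrictive glucose medium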); settings: OD615, 48 h, at 10 µM, stronger effect = higher value
# Method in brief: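 System: modified S. cerevisiae. Buffer or medium: CSMM-D glucose medium. Incubation: 4 h pre-growth plus 48 h compound exposure, 30 °C. Detection: absorbance (optical density) measured at 615 nm.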
# [3] = doxorubicin toxicity protection in MRP-1 cells – H69AR cells, CellTiter-Glo, duplicate, MRP-1 activator project, pilot screen (AID 807;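 active = viability increase at or above a cutoff of the median across tested compounds plus 3 SD, cut at about 8.5% in these data, passing the limit was not always enough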;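 note: compound pretreatment 18-22 h then 72 h combined with doxorubicin; 0% = doxorubicin alone and 100% = vehicle without doxorubicin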); settings: H69AR viability with doxorubicin, CellTiter-Glo luminescence; at 10 µM; stronger effect = higher value
# [4] = viability of HCT116 without oncogenic beta-catenin – human colon tumor cells, pilot screen (AID 823;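 active = cell viability at or below a set limit in both duplicate runs, the limit being the all-compound median minus 4 SD, cut at about 23% in these data, passing the limit was not always enough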;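 note: 0% = wells killed by 20 µM Hyamine and 100% = untreated DMSO cell wells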); settings: HCT116 beta-catenin knockout viability, CellTiter-Glo, 60 h; at 10 µM; stronger effect = lower value
# [5] = viability of PTEN-null HCT116 cells – cell-based, HCT116 clonal line, CellTiter-Glo, pilot screen (AID 824;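 active = viability at or below 27.92% in each of two runs, the all-compound median minus 4 SD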;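 note: 0% = 20 µM Hyamine control and 100% = vehicle cell control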); settings: HCT116 PTEN-deleted viability, 60 h, at 10 µM, stronger effect = lower value
# [6] = RAM pathway blockade in budding yeast – dse1pr::URA3 reporter, 5-FOA selection, pilot screen (AID 869;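 active = inhibition over a set limit, the all-compound mean plus 3 SD, in both replicate runs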;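 note: 0% = DMSO wells with no growth and 100% = 10 µM 1-NA-PP1 with full growth; RAM network block rescues cells from 5-FOA so hits raise OD615 growth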); settings: S. cerevisiae dse1pr::URA3 5-FOA growth, OD615, 2 d; at 10 µM; stronger effect = higher value; strain carries analog-sensitive mutant Cbk1 kinase
# [7] = RAM signaling pathway blockade in yeast – S. cerevisiae, Pdr1DBD-CYC8 efflux-inhibited sensitized strain, primary screen (AID 1298;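 active = RAM network inhibition above 8.4% in each of two replicates, 3 SD over the compound average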;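 note: 0% = DMSO untreated cells without growth and 100% = 10 µM 1-NA-PP1 full growth; higher means more yeast growth rescued from 5-FOA killing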); settings: S. cerevisiae cbk1-as DSE1-URA3 strain, 5-FOA growth OD615, 2 d; at 50 µM; stronger effect = higher value
Structure (SMILES),growth inhibition [1],growth inhibition [2],viability increase [3],viability [4],viability [5],inhibition [6],RAM network inhibition [7]
Cc1c(NC(=O)OCc2ccccc2)c(=O)n(-c2ccccc2)n1C,-7.33%,-0.325%,0.05%,109%,91.1%,1.35%,7.69%
C=CCn1c2ccccc2c2nnc(SCN3C(=O)c4ccccc4C3=O)nc21,7.65%,48.4% (active),-4.7%,100%,93.7%,3.45%,4.65%
CCOC(=O)C1=C(C)NC2=C(C(=O)CCC2)C1c1cc(OC)ccc1OC (configuration not stated),-10.6%,-12.8%,-1.47%,94.1%,96.3%,1.73%,7.52%
CCCCOc1ccccc1NC(=O)CC1SC(=NCC)N(CC)C1=O (configuration not stated),-9.35%,-0.705%,-2.29%,85.6%,81.3%,1.08%,2.04%
Cn1c(Cn2c(=O)sc3ccccc32)nnc1SCC(=O)N1CCc2ccccc21,-8.97%,-4.5%,-1.09%,86.1%,92.6%,2.98%,2.79%
OC(CN1c2ccccc2Sc2ccccc21)Cn1nnc2ccccc21 (configuration not stated),-4.44%,-9.12%,-6.85%,72%,66.2%,1.69%,10.2%
Cc1c(C(=O)NCc2ccc3c(c2)OCO3)oc2ccc(S(=O)(=O)N3CCC(C)CC3)cc12,-11.5%,-16.7%,0.73%,74.7%,73%,2.39%,11.2%
COCc1nnc(SCC(=O)Nc2cccc(Cl)c2C)n1-c1ccccc1,-5.62%,-13%,-0.41%,107%,93.3%,0.57%,3.49%
CCCCCCSc1nc2c(c(=O)[nH]c(=O)n2C)n1C,-0.55%,22.7%,-4.63%,82%,90.3%,0.395%,1.1%
Cn1c(NC(=O)CCc2ccccc2)cc(=O)n(C)c1=O,-8.68%,-8.72%,-3.77%,102%,96.9%,0.855%,-0.05%
CCOc1ccc2nc(N3CCC(C(=O)N4CCN(C(=O)c5ccco5)CC4)CC3)sc2c1,-10.8%,-9.39%,-4.93%,69.7%,77.7%,0.305%,3.91%
Cc1cc(Nc2ccc(Br)c(C)c2)n2nc(C)nc2n1,-8.54%,4.61%,-6.94%,80.9%,84.9%,0.65%,6.84%
O=C(Nn1nnnc1Nc1ccccc1)C12CC3CC(CC(C3)C1)C2,-3.62%,-2.85%,-5.83%,85.2%,86.5%,2.17%,4.63%
O=c1oc2c3c4c(cc2c2c1CCC2)OCCN4CCC3,-8.18%,-0.795%,-7.31%,58.3%,67.3%,0.055%,5.48%
COC(=O)C1(C)NC(=O)c2ccccc2N1 (configuration not stated),-6.57%,-7.71%,-0.86%,102%,99.2%,0.47%,5.23%
COc1ccc(C(=O)Nc2c(N)nc(SCC(=O)N3CCCCCC3)[nH]c2=O)cc1OC,-2.35%,-3.33%,-0.26%,96.8%,102%,1.97%,5.94%
O=C(Cn1ncc2c1-c1ccccc1OC2)N1CCN(Cc2ccc3c(c2)OCO3)CC1,-1.44%,10.4%,-3.39%,84.7%,90.2%,1.9%,2.06%
O=C(Nc1ccncc1)c1cccs1,-6.22%,4.99%,-2.27%,105%,95.2%,1.87%,0.93%

Structure (SMILES),growth inhibition [1],growth inhibition [2],viability increase [3],viability [4],viability [5],inhibition [6],RAM network inhibition [7]
COc1ccc(N2CCN(c3nc4c(c(=O)[nH]c(=O)n4C)n3Cc3ccccc3Cl)CC2)cc1,4.9%,-2.96%,-2.71%,84.6%,75.3%,2.07%,-1.3%
Nc1ccc(Nc2ccccc2)c(Cl)c1,-1.62%,19%,-7.58%,94.7%,97.8%,2.79%,4.55%
CC(C)Sc1nc2c(cnn2-c2ccc(F)cc2)c(=O)[nH]1,-8.33%,-1.79%,-3.72%,90.7%,97.3%,0.795%,3.54%
CCOC(=O)c1c(/N=C/N(C)C)sc(C(=O)OC)c1C,-5.39%,3.21%,-4.56%,91.1%,89.6%,0.78%,1.45%
CCOc1ccc(NS(=O)(=O)c2ccc3[nH]c(=O)oc3c2)cc1,-11.6%,-10.5%,1.01%,101%,92.6%,3.46%,4.48%
O=C(NCc1ccccn1)Nc1cccc(Cl)c1,-14.7%,-9.4%,-2.22%,97.7%,94.5%,0.095%,2.46%
CCCC(=O)N1CCN(C2=NS(=O)(=O)c3ccccc32)CC1,-0.28%,12.9%,-0.68%,103%,98.5%,-0.175%,3.82%
Cc1cc(N2CCOCC2)nc(SCC(=O)c2ccccc2)n1,-16.5%,-4.63%,-1.98%,99%,91.7%,2.53%,2.06%
C/C(N)=C(/C#N)C(=O)CSc1n[nH]c(-c2ccccc2Br)n1,-8.32%,8.69%,2.73%,110%,105%,-0.48%,-1.02%
CCCc1nc(SCC(=O)NCc2ccc3c(c2)OCO3)c2c(=O)n(C)c(=O)n(C)c2n1,1.28%,7.41%,-6.51%,61.1%,57.5%,2.25%,5.66%
O=C(Nc1ccc2c(c1)OCO2)c1ccncc1,-10.6%,0.215%,-0.85%,87.9%,90.1%,0.205%,3.42%
CCCC(=O)c1ccc(N2CCOCC2)c(F)c1,-7.96%,-9.48%,5.59%,98.7%,98.2%,-0.25%,0.58%
COc1ccccc1Cc1nc(-c2ccc(Br)o2)no1,-0.335%,6.17%,-3.52%,97.4%,85.8%,2.08%,5.63%
CCOC(=O)N1CCC(C(=O)Nc2ccc(OCC)cc2)CC1,5.44%,-3.75%,-1.27%,88%,93.9%,0.495%,6.44%
O=C(Nc1ccc(Oc2ccccc2)cc1)c1cnc2n(c1=O)CCS2,-16.5%,-12.6%,5.46%,68.8%,65.9%,3.62%,8.2%
CCCCOC(=O)Nc1ccc(S(=O)(=O)Nc2cc(C)nc(C)n2)cc1,-16.6%,-11.7%,-1.66%,95.8%,91.6%,1%,6.71%
Cc1ccc(CSc2nnc(Cn3c(=O)sc4ccccc43)n2C)cc1,-10.6%,5.88%,2.44%,95.8%,88.2%,2.75%,6.03%
O=C(OCC(F)(F)C(F)F)c1ccccc1C(=O)Oc1ccc(F)cc1F,-2.13%,-13.3%,-3.1%,99.1%,96.1%,1.86%,3.89%

# From PubChem BioAssay
